Among the data in ChEMBL document CHEMBL1148000, “Naphthyl piperazines with dual activity as 5-HT1D antagonists and 5-HT reuptake inhibitors” (Bioorg Med Chem Lett, 2007) are Ki, Kb and Activity values, retold here.

The source made the active and inactive calls. The calls are words filed in the database; no cut-off is given here.

Experiment [1] concerns the target T1, Adrenergic receptor alpha-1 (Rattus norvegicus, UniProt P15823+P23944+P43140).
T1 sequence (P15823 whole entry): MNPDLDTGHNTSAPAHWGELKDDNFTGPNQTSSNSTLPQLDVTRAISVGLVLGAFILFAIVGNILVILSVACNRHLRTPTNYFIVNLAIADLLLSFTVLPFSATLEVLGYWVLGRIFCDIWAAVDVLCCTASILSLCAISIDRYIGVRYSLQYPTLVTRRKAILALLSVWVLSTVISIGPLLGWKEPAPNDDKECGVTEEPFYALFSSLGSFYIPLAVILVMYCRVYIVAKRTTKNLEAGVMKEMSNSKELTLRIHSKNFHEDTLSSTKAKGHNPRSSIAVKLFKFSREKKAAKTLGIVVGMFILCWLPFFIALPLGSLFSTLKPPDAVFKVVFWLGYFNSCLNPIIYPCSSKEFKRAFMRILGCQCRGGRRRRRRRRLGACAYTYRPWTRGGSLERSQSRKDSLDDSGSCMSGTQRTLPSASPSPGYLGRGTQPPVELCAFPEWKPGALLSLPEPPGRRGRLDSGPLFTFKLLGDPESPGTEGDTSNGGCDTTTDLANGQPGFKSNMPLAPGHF
T1 sequence (P23944 whole entry): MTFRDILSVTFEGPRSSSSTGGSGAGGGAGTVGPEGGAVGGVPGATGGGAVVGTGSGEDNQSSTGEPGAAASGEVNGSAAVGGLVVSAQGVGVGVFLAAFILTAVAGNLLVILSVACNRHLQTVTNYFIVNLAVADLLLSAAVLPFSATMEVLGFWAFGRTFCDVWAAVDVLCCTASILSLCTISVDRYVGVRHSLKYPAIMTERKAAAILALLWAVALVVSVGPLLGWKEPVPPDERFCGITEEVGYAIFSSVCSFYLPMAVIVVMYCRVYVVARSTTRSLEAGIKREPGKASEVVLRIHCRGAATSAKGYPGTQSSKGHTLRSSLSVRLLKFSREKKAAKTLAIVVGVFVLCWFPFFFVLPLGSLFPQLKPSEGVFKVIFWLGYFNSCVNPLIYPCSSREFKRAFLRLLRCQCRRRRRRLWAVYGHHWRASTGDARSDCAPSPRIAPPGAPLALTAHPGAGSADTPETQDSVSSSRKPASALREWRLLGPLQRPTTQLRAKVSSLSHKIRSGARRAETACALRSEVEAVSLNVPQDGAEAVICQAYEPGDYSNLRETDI
T1 sequence (P43140 whole entry): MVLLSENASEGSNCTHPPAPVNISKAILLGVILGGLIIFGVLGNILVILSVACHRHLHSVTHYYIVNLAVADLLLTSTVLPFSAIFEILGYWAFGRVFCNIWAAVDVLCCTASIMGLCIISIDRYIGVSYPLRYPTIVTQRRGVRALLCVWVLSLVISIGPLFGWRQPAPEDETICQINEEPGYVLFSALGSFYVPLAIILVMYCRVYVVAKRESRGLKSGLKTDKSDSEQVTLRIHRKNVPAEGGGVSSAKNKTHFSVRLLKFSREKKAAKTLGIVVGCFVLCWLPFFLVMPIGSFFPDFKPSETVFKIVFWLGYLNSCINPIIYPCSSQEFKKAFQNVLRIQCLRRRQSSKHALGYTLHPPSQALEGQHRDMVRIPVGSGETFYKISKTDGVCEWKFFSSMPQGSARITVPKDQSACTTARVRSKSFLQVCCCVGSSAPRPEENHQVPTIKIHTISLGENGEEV
In words: Displacement of [3H]prazosin from adrenergic alpha-1 receptor in rat cortical membranes. It counts as cell membranes, Membrane. Put shortly: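 Rat cortex membranes were used, with [3H]-prazosin as radioligand for α1 binding. Ki (nM) is the mean of runs in triplicate.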

In experiment [2] the target is Sodium-dependent serotonin transporter (Homo sapiens, UniProt P31645). In words: Displacement of [3H]citalopram from human 5HT transporter expressed in HEK293 cells. It counts as cell-based. Put shortly: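 Human serotonin transporter was expressed in HEK293 cells. Inhibition was measured as displacement of [3H]-citalopram. Ki (nM) is the mean of runs in triplicate.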
Chain of Sodium-dependent serotonin transporter (P31645 whole entry): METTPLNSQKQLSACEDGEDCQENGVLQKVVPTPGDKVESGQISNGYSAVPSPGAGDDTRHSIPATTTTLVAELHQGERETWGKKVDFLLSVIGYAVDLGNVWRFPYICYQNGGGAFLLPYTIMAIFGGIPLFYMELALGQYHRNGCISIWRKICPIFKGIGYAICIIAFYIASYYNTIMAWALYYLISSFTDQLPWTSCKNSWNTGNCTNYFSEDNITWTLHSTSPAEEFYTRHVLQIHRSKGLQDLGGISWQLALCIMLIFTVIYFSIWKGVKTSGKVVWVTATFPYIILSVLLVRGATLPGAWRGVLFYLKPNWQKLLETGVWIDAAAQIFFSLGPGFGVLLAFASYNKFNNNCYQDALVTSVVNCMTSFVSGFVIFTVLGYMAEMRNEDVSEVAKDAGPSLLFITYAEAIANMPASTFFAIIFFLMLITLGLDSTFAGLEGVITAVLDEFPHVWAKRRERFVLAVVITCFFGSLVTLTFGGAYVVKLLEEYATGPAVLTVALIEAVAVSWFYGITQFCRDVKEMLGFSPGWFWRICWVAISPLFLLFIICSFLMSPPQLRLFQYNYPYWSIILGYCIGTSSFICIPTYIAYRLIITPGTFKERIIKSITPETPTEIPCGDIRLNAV

Experiment [3] addresses 5-hydroxytryptamine receptor 1B (Homo sapiens, UniProt P28222). In words: Displacement of [3H]GR-125743 from human 5HT1B expressed in LM(tk-) cells. The class given is cell-based. Put shortly:
(§1)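 Human 5-HT1B or 5-HT1D receptors were cloned into L-M(tk-) cells, and membrane homogenates were prepared from these cells. Binding used [3H]-GR125743 as radioligand. Ki (nM) is the mean of runs in triplicate.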

For experiment [4], the target named is T2, 5-hydroxytryptamine receptor 1D (Homo sapiens, UniProt P28221). In words: Antagonist activity at human 5HT1D expressed in LM(tk-) cells by [35S]GTPgamma binding assay. It counts as functional, cell-based. Put shortly: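 5-HT dose–response curves for [35S]GTPγS binding were run in LM(tk-) cells stably expressing the human 5-HT1D receptor. Antagonism was read as the rightward shift of these curves. Results are given as KB or as % displacement at 30 nM.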
T2 sequence (P28221 whole entry): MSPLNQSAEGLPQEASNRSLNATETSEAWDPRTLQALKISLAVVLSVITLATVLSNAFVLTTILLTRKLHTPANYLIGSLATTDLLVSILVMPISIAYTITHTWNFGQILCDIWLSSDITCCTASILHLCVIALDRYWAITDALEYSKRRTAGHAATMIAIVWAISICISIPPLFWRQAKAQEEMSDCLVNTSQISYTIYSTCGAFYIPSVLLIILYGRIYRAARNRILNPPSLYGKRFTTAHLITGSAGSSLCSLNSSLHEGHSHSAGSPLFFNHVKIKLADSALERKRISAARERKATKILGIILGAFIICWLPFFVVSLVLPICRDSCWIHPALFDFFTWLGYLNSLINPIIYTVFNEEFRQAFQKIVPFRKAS

Experiment [5] addresses T2, 5-hydroxytryptamine receptor 1D. Kind of experiment: Displacement of [3H]GR-125743 from human 5HT1D expressed in LM(tk-) cells. It counts as cell-based. The essentials:
as §1
In general terms: Loss of bound radioactivity is the signal in a displacement assay; it reports binding, not function.

Another experiment deals with D(2) dopamine receptor (Rattus norvegicus, UniProt P61169). Kind of experiment: Displacement of [3H]raclopride from dopamine D2 receptor in rat caudate membranes. It counts as cell membranes, Membrane. The essentials:
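D2 binding was measured in rat caudate membranes with [3H]-raclopride. Ki (nM) is the mean of runs in triplicate.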

In experiment [6] the target is T3, 5-hydroxytryptamine receptor 1A (Homo sapiens, UniProt P08908).
T3 sequence (P08908 whole entry): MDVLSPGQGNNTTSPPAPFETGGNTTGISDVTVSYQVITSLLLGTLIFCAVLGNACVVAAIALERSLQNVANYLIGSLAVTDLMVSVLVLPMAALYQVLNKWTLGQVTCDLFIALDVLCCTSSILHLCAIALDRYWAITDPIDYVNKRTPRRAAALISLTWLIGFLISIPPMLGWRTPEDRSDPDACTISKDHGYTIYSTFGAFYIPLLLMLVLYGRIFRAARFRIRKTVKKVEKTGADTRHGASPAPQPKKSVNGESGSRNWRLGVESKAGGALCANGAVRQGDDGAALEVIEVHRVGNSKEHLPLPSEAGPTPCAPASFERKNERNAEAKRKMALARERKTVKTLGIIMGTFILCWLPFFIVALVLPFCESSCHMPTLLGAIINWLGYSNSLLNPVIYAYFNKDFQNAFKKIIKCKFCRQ
Kind of experiment: Displacement of [3H]8-OH-DPAT from human 5HT1A expressed in LM(tk-) cells. It counts as cell-based. The essentials: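 Human 5-HT1A was cloned into L-M(tk-) cells, and membrane homogenates were prepared. Binding used [3H]-8-OH-DPAT as radioligand. Ki (nM) is the mean of runs in triplicate.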

In experiment [7] the target is T2, 5-hydroxytryptamine receptor 1D. Kind of experiment: Functional antagonism of 5-HT-stimulated GTP-gamma-[35S] binding to human 5HT1D expressed in LM(tk-) cells at 30 nM. Also on record: scale not given: the % may be the effect or the level left. A general note: GTPγS is a poorly hydrolysed GTP analogue; its binding reports G protein activation.
The next experiment relates to Hypothalamus. Kind of experiment: Increase in extracellular 5HT level in guinea pig hypothalamus at 10 mg/kg, po after 3 hrs. It counts as functional, organism-based. Also on record: dose 10 mg/kg. The following applies: Cavia porcellus. The essentials: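 Microdialysis was done in the hypothalamus of freely moving guinea pigs. Dosing was 10 mg/kg po. Extracellular 5-HT is expressed as a percentage of a pre-injection control period, assessed over 3 h post-dose, as means + SEM.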

Chain of D(2) dopamine receptor (P61169 whole entry): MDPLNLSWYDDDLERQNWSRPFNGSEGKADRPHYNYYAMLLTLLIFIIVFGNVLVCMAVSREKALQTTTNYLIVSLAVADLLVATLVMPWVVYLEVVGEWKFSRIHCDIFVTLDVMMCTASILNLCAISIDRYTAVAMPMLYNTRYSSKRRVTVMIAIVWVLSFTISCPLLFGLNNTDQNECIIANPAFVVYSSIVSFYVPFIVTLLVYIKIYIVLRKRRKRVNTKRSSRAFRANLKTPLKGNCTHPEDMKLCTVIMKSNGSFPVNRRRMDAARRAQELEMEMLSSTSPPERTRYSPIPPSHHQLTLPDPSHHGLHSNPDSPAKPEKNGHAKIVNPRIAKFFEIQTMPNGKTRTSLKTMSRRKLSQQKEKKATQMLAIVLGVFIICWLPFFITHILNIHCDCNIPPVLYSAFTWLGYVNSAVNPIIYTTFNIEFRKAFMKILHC
Chain of 5-hydroxytryptamine receptor 1B (P28222 whole entry): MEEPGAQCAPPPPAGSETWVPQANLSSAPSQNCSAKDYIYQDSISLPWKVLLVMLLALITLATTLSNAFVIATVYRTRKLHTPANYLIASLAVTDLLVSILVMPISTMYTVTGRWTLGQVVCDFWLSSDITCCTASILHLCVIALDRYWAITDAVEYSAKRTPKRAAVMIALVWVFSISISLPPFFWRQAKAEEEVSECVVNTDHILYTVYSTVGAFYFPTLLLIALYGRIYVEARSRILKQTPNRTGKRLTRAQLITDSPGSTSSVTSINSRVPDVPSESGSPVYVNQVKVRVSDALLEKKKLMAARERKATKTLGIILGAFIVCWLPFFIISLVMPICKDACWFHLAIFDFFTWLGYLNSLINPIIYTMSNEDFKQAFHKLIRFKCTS

The Ki is the dissociation constant of the complex between target and ligand, obtained from inhibition or displacement. As a reminder, the Kb is the affinity of an antagonist, worked out from how it opposes an agonist. As to `NC(=O)c1ccc2c(c1)CCO[C@H]2CCN1CCN(c2ccc3cc(F)ccc3c2)CC1`, the Ki in experiment [1] was 96 nM; in experiment [2], 8.1 nM; in experiment [3] it was > 1000 nM; in experiment [5], 10 nM; on D(2) dopamine receptor it was 704 nM. The compound also displayed a Kb in experiment [4] of 0.86 nM.

On to `N#Cc1ccc2c(N3CCN(CC[C@@H]4OCCc5cc(C(N)=O)ccc54)CC3)cccc2c1`, for which the inhibitory constant (Ki) in experiment [1] was found to be 178 nM; in [2], 5.7 nM; in [3], 15 nM; in experiment [6] it was 16 nM; in experiment [5], 1 nM; at D(2) dopamine receptor, 88 nM. Further, the Activity in experiment [7] came out at 101%.

`NC(=O)c1ccc2c(c1)CCOC2CCN1CC=C(c2c[nH]c3cc(F)ccc23)CC1` (centres undefined): the inhibition constant Ki in experiment [1] came out at 0.7 nM; in experiment [2] it was 0.1 nM; in [3], 203 nM; in [5] it was 8 nM; at D(2) dopamine receptor it was 42 nM. This compound displayed a Kb in experiment [4] of 4.3 nM.

As to `C[C@H]1CN(c2ccc3cc(F)ccc3c2)CCN1CC[C@@H]1OCCc2cc(C(N)=O)ccc21`, the inhibition constant (Ki) is 91 nM in experiment [1]; 2.1 nM in experiment [2]; > 1000 nM in experiment [3]; 307 nM in experiment [6]; 14 nM in experiment [5]; 1170 nM on D(2) dopamine receptor. Further, the Kb in experiment [4] came to 4.05 nM.

In the case of `C[C@@H]1CN(c2cccc3cc(F)ccc23)CCN1CC[C@H]1OCCc2cc(C(N)=O)ccc21`, the Ki in experiment [1] amounted to 74 nM; in experiment [2], 7.4 nM; in experiment [3] it was 91 nM; in experiment [6], 105 nM; in experiment [5] it was 88 nM; at D(2) dopamine receptor it was 78 nM. In experiment [4], this compound returned a Kb of 11.1 nM.

Turning to `C[C@@H]1CN(c2cccc3cc(F)ccc23)CCN1CCC1OCCc2cc(C(N)=O)ccc21` (some centres undefined), the Ki in experiment [1] came out at 16 nM; in experiment [2] it was 0.8 nM; in [3] it was 281 nM; in [5], 56 nM; at D(2) dopamine receptor, 4.7 nM. The same compound had an antagonist dissociation constant (Kb) in [4] of 0.01 nM.

As to `C[C@@H]1CN(c2cccc3cc(F)ccc23)CCN1CC[C@@H]1OCCc2cc(C(N)=O)ccc21`, the Ki in experiment [1] was found to be 80 nM; in experiment [2], 3 nM; in experiment [3], 103 nM; in experiment [6] it was 115 nM; in experiment [5], 7 nM; at D(2) dopamine receptor it was 71 nM. Also, the Kb in experiment [4] turned out to be 0.01 nM.

On to `C[C@H]1CN(c2cccc3cc(C#N)ccc23)CCN1CC[C@@H]1OCCc2cc(C(N)=O)ccc21`, for which the Ki turned out to be 353 nM in [1]; 2.2 nM in experiment [2]; 21 nM in [3]; 26 nM in experiment [6]; 0.9 nM in experiment [5]; 287 nM at D(2) dopamine receptor. In addition, the outcome in the experiment with Hypothalamus was Active. Also, the Activity in [7] was determined as 124%.

As to `C[C@H]1CN(c2cccc3cc(F)ccc23)CCN1CC[C@H]1OCc2cc(C(N)=O)ccc21`, the Ki in experiment [1] is 43 nM; in experiment [2] it was 8.8 nM; in experiment [3], > 1000 nM; in [6] it was 13 nM; in experiment [5], 67 nM; on D(2) dopamine receptor, 107 nM. Also, in experiment [4], the Kb turned out to be 1.9 nM.

`C[C@H]1CN(c2cccc3cc(C#N)ccc23)CCN1CC[C@H]1OCc2cc(C(N)=O)ccc21`: the inhibitory constant (Ki) in [1] worked out at 338 nM; in [2] it was 1.3 nM; in [3], 88 nM; in experiment [5], 1.8 nM; at D(2) dopamine receptor it was 346 nM. The Kb in experiment [4] was determined as 0.18 nM.

With `C[C@H]1CN(c2cccc3cc(F)ccc23)CCN1CC[C@@H]1OCc2cc(C(N)=O)ccc21`, the Ki in experiment [1] came out at 64 nM; in experiment [2], 1.3 nM; in experiment [3] it was 114 nM; in experiment [6] it was 13 nM; in experiment [5], 14 nM; at D(2) dopamine receptor it was 26 nM. The Kb in experiment [4] was found to be 0.05 nM.
